ABCG2 block: inhibitors of human ABCG2 transporter, ABCB1 counter-screen; AID 1325; 190,000 tested, 0.1% active; IgMXP3 cells, JC-1 efflux, flow cytometry; inhibition, % at 6.6 µM; Q9UNQ0;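 active = inhibition above 80%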
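test system = two drug-resistant human cell lines, ABCG2 and ABCB1 | amount = 3 million cells/mL final, two lines in 1:1 ratio | reagent = JC-1 transporter substrate | doses = one concentration, 6.6 µM final | incubation = 10 min at 25 °C | signal = flow cytometric JC-1 green MFI at 530 nm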
TNAP inh no acc: inhibitors of human TNAP without phosphate acceptor. P05186. purified TNAP, CDP-star luminescence, 30 min. inhibition, % at 20 µM. 200,000 tested, 0.26% active. AID 1012;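 active = tissue-nonspecific alkaline phosphatase inhibition above about 50% at 20 µM in the single-dose screen, limit read from the data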
TNAP inh hi DEA: TNAP (human) inhibition, high acceptor | 200,000 tested, 0.03% active | purified TNAP, CDP-star luminescence, 1 M DEA | inhibition, % at 20 µM;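 active = over 50% inhibition of tissue-nonspecific alkaline phosphatase at 20 µM in the single-dose screen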
TNAP act hiacc: activators of human TNAP at high phosphate acceptor concentration | activation factor at 20 µM | P05186 | purified TNAP, CDP-star luminescence, 1 M DEA, 30 min; hits give high values; 0 = EDTA background, 1 = DMSO-only activity | 200,000 tested, under 10 active;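 active = activation factor at least 2 at 20 µM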
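Assay system: human TNAP; Input: enzyme diluted 1/800 final; Reagent: CDP-star luminogenic substrate at 100 µM final; Timing: 30 min, room temperature; Signal: luminescence; Evaluation: TNAP activation factor scaled between EDTA and DMSO control wells.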
ABCB1 inh: blocks JC-1 efflux by human ABCB1 transporter; P08183; CCRF-Adr cells, flow cytometry; inhibition, % at 6.6 µM; 190,000 tested, 0.067% active; in the data active = inhibition above about 40%;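 also: higher value means more JC-1 retained so stronger ABCB1 efflux block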
Of the large screens only hits and unclear results are named; the others gave an inactive call. Hits are enriched below; roughly 0.41% of the tested compounds scored in any of these assays.

c1ccc(-c2n[nH]c3c2CCC3)cc1	TNAP inh no acc 73
O=C(O)/C=C/c1ccc(O)c(O)c1	TNAP inh no acc 55
Cc1nn(-c2ccccc2)c(C)c1/C=N/NC(=O)c1cc(C23CC4CC(CC(C4)C2)C3)[nH]n1	TNAP inh no acc 73.4
Cc1c(-c2ccccc2)n[nH]c1C(=O)NN	TNAP inh no acc 82.3
Brc1cccc(-c2n[nH]c(-c3ccccc3)n2)c1	TNAP inh no acc 57
CCOC(=O)C1=C2NC(=O)c3ccccc3N2C(=O)C1	none
Cc1cccc(-c2cc3nc(C)cc(NCCCN(C)C)n3n2)c1	TNAP inh no acc 53.1
CCOC(=O)c1cc(-c2ccc3c(c2)OCCO3)n[nH]1	TNAP inh no acc 84.0
O=C(O)CCCCCn1c(SCC(=O)N2CCCC2)nc2ccsc2c1=O	none
Cc1nn(-c2ccccc2)c(C)c1/C=N/NC(=O)c1cc(-c2cccs2)[nH]n1	TNAP inh no acc 83.5
CC(C)N1CCC(NC(=O)Nc2ccc3c(c2)OCO3)CC1	none
COc1cc(C(=O)NC(=S)Nc2nccs2)cc(OC)c1OC	none
Cn1cc(CN2CCC(N3CCNC(=O)CC3)CC2)c(-c2ccccc2F)n1	none
CCn1c(-c2ccc(Cl)cc2)n[nH]c1=S	none
COc1cc(/C=N/NC(=O)c2[nH]nc3c2CCc2ccccc2-3)ccc1O	TNAP inh no acc 65.5
CSC1=NSC2=NC(=O)/C(=C/c3coc4ccc(O)cc4c3=O)C(=N)N12	ABCB1 inh active
CC(C)N(C(=O)Cn1cc(SCC(N)=O)c2ccccc21)C(C)C	none
COc1cc2nc(SCC(N)=O)n(CCC3=CCCCC3)c(=O)c2cc1OC	none
O=C1Nc2ccccc2N(O)N1c1cc(-c2ccccc2)[nH]n1	TNAP inh no acc 81
CC(C)COc1ccc(-c2cc(C(=O)NN)[nH]n2)cc1	none
CCCC(NC(=O)CCl)c1ccccc1 (stereo not given)	none
O=C(O)CCCCCn1c(SCC(=O)c2ccc(O)c(O)c2)nc2ccsc2c1=O	TNAP inh no acc 94
Cc1cccc(C)c1Nc1c(-c2ccccn2)nc2ccccn12	none
O=C(c1ccccc1Sc1ccccc1[N+](=O)[O-])N1CCCCC1	none
O=[N+]([O-])c1cccnc1N1CCC(c2cc(-c3ccc(Cl)cc3Cl)n[nH]2)CC1	TNAP inh no acc 79
c1cc(Nc2ncnc3sc4c(c23)CCC4)ccn1	none
CCOc1cc(N2CCOCC2)c(OCC)cc1NC(=S)NCCCOC	none
Cc1nn(C)cc1C(C)NCc1c(C(=O)N2CCCCCCC2)nc2ccc(Cl)cn12 (stereo not given)	none
COc1ccccc1-n1cc(C(=O)N2CCCC(CO)(Cc3ccccc3C)C2)cn1 (stereo not given)	none
COc1ccc(OC)c(S(=O)(=O)Nc2cnc3ccccc3c2)c1	TNAP inh no acc 94.3, TNAP inh hi DEA 82.1
Cc1ccc(N2C(=O)Nc3ccccc3C2(O)C(=O)N2CCN(c3ccccn3)CC2)cc1C (stereo not given)	none
CSC1=NSC2=NC(=O)/C(=C/c3coc4ccccc4c3=O)C(=N)N12	ABCG2 block active
O=c1oc2cc(O)ccc2cc1-c1nc2c(s1)CCc1ccccc1-2	ABCG2 block active, ABCB1 inh 138
O=C(O)c1cc(-c2cccs2)[nH]n1	TNAP inh no acc 83.4
O=Cc1ccc(O)c(O)c1	none
COCC(=O)n1nc(-c2ccccc2)nc1NCc1cccs1	TNAP inh no acc 54.3
Cc1cc(NC(=O)CN2CC(C)OC(C)C2)n(-c2nc3ccccc3s2)n1 (stereo not given)	none
Cc1cc(S(=O)(=O)n2ccnc2)c(Cl)cc1Cl	none
O=C(Nn1cnc2ccccc2c1=O)c1ccccc1[N+](=O)[O-]	none
CC(C)/C=C/C(=O)N1CCC(N2CCC(C(=O)N3CCOCC3)CC2)CC1	none
CCOC(=O)c1c(NC(=O)CSc2ncnc3ccccc23)sc(C(C)=O)c1C	ABCB1 inh 41.7
CC(C)Cc1cc(C(=O)N2CCC(N3CCC(C(=O)N4CCCC4)CC3)CC2)n[nH]1	TNAP inh no acc 87
COc1ccc(C)cc1S(=O)(=O)Nc1ccc(F)cc1	none
Cc1ccc(S(=O)(=O)N/N=C/c2ccccc2O)cc1[N+](=O)[O-]	none
CCCN(CCC)C(=O)CSc1nc2ccccc2c(=O)n1C1CCCC1	ABCB1 inh 52
NNc1ncnc2sc3c(c12)CCC3	TNAP inh no acc 87.6
CCN(CC)C(=S)SCC(=O)c1ccc(F)cc1	TNAP inh no acc 52
Cc1nn(-c2ccccc2)c(C)c1/C=N/NC(=O)c1cc(-c2ccc(Cl)s2)[nH]n1	TNAP inh no acc 67.3
CC(C)Cc1cc(C(=O)N2CCC(N3CCC(C(=O)NC4CC4)CC3)CC2)n[nH]1	TNAP inh no acc 92
Cc1nonc1C1CCCN1C(=O)c1cc(COc2ccc(F)cc2F)on1 (stereo not given)	none
CCOC(=O)c1cccc(NC(=O)c2cccnc2)c1	none
Nc1c(-c2ccccc2)n[nH]c1-c1ccccc1	TNAP inh no acc 89
O=C(NC1CC1)c1ccc(C2SCC(=O)N2Cc2ccccc2)cc1 (stereo not given)	none
CCn1c(Cc2ccccc2)nnc1SCC(=O)Nc1ccccc1O	none
Cc1nn(C(C)C)c(C)c1CN1CCN(Cc2ccsc2)C(CCO)C1 (stereo not given)	none
COc1c(Cl)ccc(Cl)c1C(=O)NC(=S)N1CCOCC1	none
Cc1c(C)c2ccc(OS(C)(=O)=O)c(C)c2oc1=O	none
CCOC(=O)c1cccc(NC(=O)COc2ccc([N+](=O)[O-])cc2)c1	none
O=C(O)c1cc(-c2ccc3c(c2)OCCO3)n[nH]1	TNAP inh no acc 57.6
Cc1nn(-c2ccccc2)c(C)c1/C=N/NC(=O)c1cc(C2CC2)[nH]n1	none
CCN(CC)c1ccc(/C=C2\CCC(/C=C(\C#N)C(=O)Nc3ccccc3F)=C2N2CCOCC2)cc1	TNAP inh no acc 53
COc1ccc(OC)c(NC(=O)c2cccc(C)c2[N+](=O)[O-])c1	none
COc1ccc(OC)c(S(=O)(=O)Nc2ccc(F)cc2)c1	none
CCN(CC)C(=S)SCC(=O)c1ccccc1	none
COc1ccccc1C1NC=C([N+](=O)[O-])C=C1[N+](=O)[O-] (stereo not given)	TNAP inh no acc 57
COc1ccc(C(=O)OCC(=O)NCCN2C(=O)CSC2=O)cc1	none
COC(=O)C1=C(C)NC(C)=C(C(=O)OC)C1c1ccc(-c2cc(Cl)ccc2Cl)o1	none
CCN1/C(=C/c2ccc3cc(C)ccc3[n+]2C)Sc2ccc3sccc3c21	none
O=C(CCCn1c(SCC(=O)c2ccc(O)c(O)c2)nc2ccccc2c1=O)NCC1CCCO1 (stereo not given)	TNAP inh no acc 96
CSc1ccccc1NC(=O)CN(C)CC(=O)Nc1c(F)cccc1F	none
COc1ccc(-c2cc(N3C(=O)Nc4ccccc4N3O)n[nH]2)cc1	TNAP inh no acc 75
COc1cc(OC)nc(NC(=O)NS(=O)(=O)c2ccc(F)cc2)n1	none

Screening data deposited in PubChem by several laboratories.
